Compound activity from PubChem BioAssay.
Rev-RRE block: disrupts HIV-1 Rev binding to RRE RNA. Rev peptide-RRE RNA binding, FRET. hit rate 0.79% among 97,000. inhibition, % at 8 µM. AID 704;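 active = inhibition above the screen-wide mean plus 3 SD, cut at about 35% in these data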;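 also: 0% = median DMSO wells and 100% = median Neomycin B control wells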
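Assay system: Rev peptide and RRE RNA, both fluorescently labelled; times: 5 min preincubation and 15 min binding, 25 °C; detection: FRET, ex 480 nm, em 540 and 671 nm; read-out basis: % inhibition from 671/540 nm acceptor-to-donor ratio, scaled between controls; benchmarks: DMSO low control, neomycin B high control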
EphB4 antag: blocks human EphB4 binding to ephrin-B2. P54760. EphB4 LBD / TNYL-RAW-Alexa532 peptide, fluorescence polarization. inhibition, % at 7 µM. hit rate 0.15% among 97,000. AID 720;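 active = inhibition above the screen-wide mean inhibition plus 3 SD, cut at about 15% in these data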;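 also: 0% = DMSO wells and 100% = excess unlabeled TNYL-RAW peptide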
Cav3 T inh: inhibitors of human Cav3.2 T-type calcium channel | Cav3.2-expressing cells, Fluo-4 calcium fluorescence FDSS; hits give low values | O95180 | hit rate 4% among 100,000 | B-score at 10 µM;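 active = single-dose well whose peak fluorescence ratio is a statistical outlier from its plate by either plate-standardised score or position-corrected B-score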
hDAT+cocaine: changed human dopamine transporter uptake under cocaine IC80. Q01959. LLC-PK1 hDAT cells, [14C]-dopamine uptake with cocaine IC80; actives deviate in either direction. B-score at 10 µM. hit rate 1.3% among 110,000. AID 449768;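 active = Z score or B-score, a plate-position-corrected score, falls beyond the plate's 99.7% confidence bounds, in either direction; inactive = both scores lie inside the 99.7% bounds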;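 also: scored against the spread of the other compound wells on the same plate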
Target sequence (Q01959 whole entry, looked up): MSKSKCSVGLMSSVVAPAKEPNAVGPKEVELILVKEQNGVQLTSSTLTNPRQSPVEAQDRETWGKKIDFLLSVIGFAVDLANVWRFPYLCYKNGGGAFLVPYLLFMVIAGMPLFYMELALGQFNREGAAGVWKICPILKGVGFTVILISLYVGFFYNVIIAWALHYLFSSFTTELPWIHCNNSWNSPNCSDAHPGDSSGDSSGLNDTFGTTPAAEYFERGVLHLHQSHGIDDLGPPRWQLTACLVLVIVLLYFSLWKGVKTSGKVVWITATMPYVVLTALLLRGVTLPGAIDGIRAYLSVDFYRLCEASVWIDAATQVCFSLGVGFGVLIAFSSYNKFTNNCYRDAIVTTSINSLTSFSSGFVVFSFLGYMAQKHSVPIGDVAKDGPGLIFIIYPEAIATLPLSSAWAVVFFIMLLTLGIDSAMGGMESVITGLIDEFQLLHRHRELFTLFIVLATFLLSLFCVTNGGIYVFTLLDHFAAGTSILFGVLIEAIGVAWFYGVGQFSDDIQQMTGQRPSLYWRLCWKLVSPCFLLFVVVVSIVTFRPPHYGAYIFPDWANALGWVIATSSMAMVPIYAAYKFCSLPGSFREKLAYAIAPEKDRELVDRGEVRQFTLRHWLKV
* hit, by the source's call; [ ] = remark or other dose. Hits are enriched below; roughly 5.4% of the tested compounds scored in any of these assays.

Screening COC(=O)C1=C(CCc2ccccc2)NC(=O)NC1c1ccc([N+](=O)[O-])cc1 (stereo unspecified) returned Cav3 T inh -1.4 and hDAT+cocaine 1.85.
Screening CCCCC1C(C#N)=C(C)NC2=C1C(=O)CC(C)(C)C2 (stereo unspecified) returned Rev-RRE block 9.2, EphB4 antag 3.0, Cav3 T inh 3.12 and hDAT+cocaine -0.735.
Screening CCCCNS(=O)(=O)c1ccc2nc(SCC(=O)c3ccc(C#N)cc3)[nH]c2c1 returned Cav3 T inh 0.0199 and hDAT+cocaine -0.388.
For Fc1ccccc1CSc1nnc(-c2cnccn2)n1Cc1ccco1 the results were Rev-RRE block 7.1 and EphB4 antag 2.1.
Screening N#C/C(=C/c1ccc(Sc2nc3ccccc3[nH]2)o1)c1cccc(F)c1 returned Rev-RRE block 16.4, EphB4 antag 4.1, Cav3 T inh -4.45* and hDAT+cocaine 0.991.
For CC(C)(C)OC(=O)NCCCCCc1nnc(SCC(=O)Nc2cccc(Cl)c2)o1 the results were Rev-RRE block 10.2, EphB4 antag 6.0, Cav3 T inh -7.32* and hDAT+cocaine 0.00257.
COC(=O)c1ccc(OC(=O)c2ccco2)cc1 was read as Rev-RRE block 5.3, EphB4 antag -9.3, Cav3 T inh -0.368 and hDAT+cocaine -7.45*.
Screening CCCCCn1c(CCCNC(=O)CC)nc2ccccc21 returned Cav3 T inh 0.993 and hDAT+cocaine 0.0983.
Screening CC(C)c1ccc(N(CC(=O)Nc2ccc(S(=O)(=O)N3CCOCC3)cc2)S(C)(=O)=O)cc1 returned Rev-RRE block 6.0, EphB4 antag -2.6, Cav3 T inh -7.91* and hDAT+cocaine 0.0518.
For COc1ccc(-c2nc(CSCC(=O)N3CCC(C(N)=O)CC3)c(C)o2)cc1OC the results were Rev-RRE block 4.1, EphB4 antag 7.5 and hDAT+cocaine 0.5.
For Cc1cccc2cc(CN(Cc3nnnn3C3CCCCC3)C3CCCC3)c3nnnn3c12 the results were Rev-RRE block 2.6, EphB4 antag -1.3, Cav3 T inh -0.71 and hDAT+cocaine 1.33.
C=CCn1c(SCC(=O)Nc2cc(C)on2)nc2sc(CC)cc2c1=O was read as Rev-RRE block 4.4, EphB4 antag -1.1, Cav3 T inh -0.0363 and hDAT+cocaine -0.0559.
CC1(OC(=O)C2CCCC2)C(=O)C=C2C=C(c3ccsc3)N(C(CO)CO)C=C2C1=O (stereo unspecified) was read as Cav3 T inh 0.607 and hDAT+cocaine -0.166.
O=C(Nc1ccc(OC(=O)c2ccco2)cc1)c1ccco1 was read as Rev-RRE block 1.9, EphB4 antag 8.3, Cav3 T inh 0.164 and hDAT+cocaine -1.21.
Screening O=C(Nc1ccc(Oc2cccc3ccccc23)cc1)c1ccco1 returned Rev-RRE block 11.7, EphB4 antag 2.3, Cav3 T inh -2.18 and hDAT+cocaine 2.36*.
Screening CCOC(=O)N1CCN(C(=O)Cn2ncc3c2-c2ccccc2OC3)CC1 returned Rev-RRE block 1.0, EphB4 antag 1.9, Cav3 T inh -0.496 and hDAT+cocaine -0.0024.
For Cc1c(Cl)cccc1NC(=O)c1ccc(-n2ccnc2)nc1 the results were Rev-RRE block 4.4, EphB4 antag 1.6, Cav3 T inh 1.8 and hDAT+cocaine 0.964.
For Cc1cc(NC(=O)c2noc3c2CCCC3)nn1Cc1ccc(Cl)cc1 the results were Rev-RRE block 4.8, EphB4 antag -12.1, Cav3 T inh -4.8* and hDAT+cocaine -0.276.
`COc1ccccc1CNC(=O)C1CC(c2ccccc2C(F)(F)F)=NO1` (stereo unspecified) gave Cav3 T inh 0.0372 and hDAT+cocaine -0.254.
`C=CCn1c(SCc2ccc(C#N)cc2)nnc1-c1cccc(Cl)c1` gave Rev-RRE block 10.6, EphB4 antag 4.2, Cav3 T inh -4.92* and hDAT+cocaine -0.0743.
Screening COC(=O)C(C)N(C(=O)c1ccc(C(=O)c2ccccc2)cc1)c1c(C)cccc1C (stereo unspecified) returned Rev-RRE block 6.6, EphB4 antag -3.3, Cav3 T inh -4.49* and hDAT+cocaine -0.16.
C=C(C)Cn1c(N2CC(C)CC(C)C2)nc2c1c(=O)[nH]c(=O)n2C (stereo unspecified) was read as Cav3 T inh -1.66 and hDAT+cocaine 0.891.
Screening CCN(CC)CC(C)OC(=O)COc1ccc(OC)cc1 (stereo unspecified) returned Rev-RRE block 8.4, EphB4 antag 7.9, Cav3 T inh -0.135 and hDAT+cocaine 0.159.
Screening C#Cc1ccc([C@H]2C=C(C(=O)NCc3ccccc3)O[C@@H](OCc3ccc(CO)cc3)C2)cc1 returned Cav3 T inh -0.0548 and hDAT+cocaine 0.673.
`COc1cc(NS(=O)(=O)c2ccc(Br)cc2)c(OC)cc1NC(=O)c1ccco1` gave Rev-RRE block 11.0, EphB4 antag -6.8, Cav3 T inh -0.897 and hDAT+cocaine 2.12.
Screening COc1ccccc1N1CCN(CC(=O)c2c(C)[nH]c3cc(C)ccc23)CC1 returned Rev-RRE block 14.5, EphB4 antag 7.7, Cav3 T inh -4.21* and hDAT+cocaine 0.914.
CC(C)(C)n1nnnc1C(c1cccc(C#N)c1)N1CCCc2ccccc21 (stereo unspecified) was read as Rev-RRE block 11.8, EphB4 antag -6.3, Cav3 T inh -1.92 and hDAT+cocaine 0.269.
CCOC(=O)c1c(NC(=O)CSc2nnc(CNc3ccc(Cl)cc3)o2)sc(C)c1C was read as Rev-RRE block 7.4, EphB4 antag 0.0, Cav3 T inh -1.44 and hDAT+cocaine -0.461.
C=CCSc1nnc2nc3[nH]c4c(C)cccc4c3nn12 was read as Rev-RRE block 3.0, EphB4 antag -5.0, Cav3 T inh 0.162 and hDAT+cocaine -0.0562.
`CN(C)C(CNS(=O)(=O)c1ccc(Br)cc1)c1cccnc1` (stereo unspecified) gave Rev-RRE block 6.2, EphB4 antag -2.5, Cav3 T inh -0.977 and hDAT+cocaine -8.89*.
Screening N#Cc1nc(-c2cccc(Cl)c2)oc1NCc1cccnc1 returned Rev-RRE block 6.9, EphB4 antag 3.0, Cav3 T inh 0.0333 and hDAT+cocaine 1.42.
For N#Cc1nc(COc2ccccc2F)oc1NCc1ccc(F)cc1 the results were Rev-RRE block 15.0, EphB4 antag 6.5, Cav3 T inh -2.93 and hDAT+cocaine 0.892.
Screening CCN1C(=O)c2cccc3c(NC(=O)c4ccc(S(=O)(=O)N5CCOCC5)cc4)ccc1c23 returned Rev-RRE block 19.4, EphB4 antag -0.4, Cav3 T inh 1.23 and hDAT+cocaine 3.7*.
`Cc1ccc(S(=O)(=O)N(CC(=O)NCCSc2ccccn2)c2cc(C)cc(C)c2)cc1` gave Rev-RRE block 8.0, EphB4 antag 3.3, Cav3 T inh -6.42* and hDAT+cocaine -0.436.
Screening COc1ccc(C2c3c(-c4cc(Cl)c(C)cc4O)n[nH]c3C(=O)N2Cc2cccnc2)cc1OC (stereo unspecified) returned Rev-RRE block 5.6, EphB4 antag 10.6, Cav3 T inh 1.15 and hDAT+cocaine 2.96*.
O=C1COc2ccc(C(=O)CSc3nnc(Cc4cccs4)n3-c3ccc(Cl)cc3)cc2N1 was read as Rev-RRE block -1.5, EphB4 antag 4.5, Cav3 T inh -3.89* and hDAT+cocaine -1.01.
For CCCN1C(=O)/C(=C/c2c(NCCCOCC)nc3c(C)cccn3c2=O)SC1=S the results were Rev-RRE block 76.0*, EphB4 antag -3.5, Cav3 T inh -2.5 and hDAT+cocaine 0.457.
